From PubChem
TAAR1 antag: human TAAR1 antagonism | Q96RJ0 | CHO RD-HGA16 TAAR1, Fluo-8 calcium fluorescence, antagonist | inhibition, % at 3 µM | 360,000 compounds, 1.5% hits | AID 624466;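 active = inhibition above a per-plate cutoff, the mean inhibition of test compounds on that plate plus 3 SD, cut at about 49% in these data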;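 note: 0% = DMSO plus EC80 beta-PEA response and 100% = DMSO alone without agonist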
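Assay system: RD-HGA16 CHO cells with stable hTAAR1 and Gα16 / Reagent: EC80 β-phenethylamine stimulus / Doses: 3 µM, single point / Timing: dye loading 75 min at 37 °C, then 30 min room temperature / Measured by: Fluo-8 intracellular calcium dye fluorescence, real-time kinetic reads / Controls: vehicle wells and EC80 agonist wells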
CHO parental Ca: counter-screen for OX1R antagonists: effect in parental CHO cells | parental CHO-K1, ATP-induced calcium, Fluo-8 fluorescence | inhibition, % at 5.6 µM | AID 463079 | 330,000 compounds, 0.63% hits;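 active = inhibition above that plate's mean sample inhibition plus 3 SD, cut at about 26% in these data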;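 note: 0% = ATP-challenged DMSO wells and 100% = DMSO wells without ATP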
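Test system: parental CHO cells; detection: calcium-sensitive Fluo-8 fluorescence; evaluation: percent inhibition of calcium signal; also added: ATP as calcium-mobilizing challenge; repeats: one well per compound; control set: ATP-challenged DMSO wells low, unchallenged DMSO wells high; compound: single nominal dose of 5.6 µM per compound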
TAAR1 agonist: agonists of human TAAR1 | AID 624467 | 360,000 compounds, 0.99% hits | activation, % at 3 µM | CHO RD-HGA16 TAAR1, Fluo-8 calcium fluorescence; vehicle wells 0%, saturating PEA agonist 100%;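 active = activation above the mean activation of all test compounds in the run plus 3 SD, cut at about 38% in these data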
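Signal – calcium-sensitive Fluo-8 signal, excitation 470-495, emission 515-575 nm · System – RD-HGA16 (CHO) cells co-expressing Gα16 and hTAAR1 · Incubation – 17-24 h seeding, 75 min 37 °C dye, 30 min RT · Compound dosing – 3 µM single concentration · Repeats – no replicates (n 1)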
GPR7 antagonist: human neuropeptides B/W receptor 1 antagonism | GPR7-expressing cells, fluorescence antagonist assay | inhibition, % at 4.4 µM | 290,000 compounds, 1.1% hits; in the data active = inhibition above about 16%, passing the limit was not always enough;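 note: cells stimulated with the agonist NPW; 0% = agonist with vehicle and 100% = vehicle without agonist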
OX1R antag-1: blocks the human orexin 1 receptor; inhibition, % at 5 µM; CHO/OX1R cells, Fluo-8 calcium fluorescence, orexin A; 330,000 compounds, 0.43% hits;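 active = inhibition above its plate's threshold, mean inhibition of all tested compounds on the plate plus 3 SD, cut at about 37% in these data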;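 note: 0% = orexin A challenge wells and 100% = SB-334867-A antagonist wells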
Target sequence (O43613 whole entry, looked up): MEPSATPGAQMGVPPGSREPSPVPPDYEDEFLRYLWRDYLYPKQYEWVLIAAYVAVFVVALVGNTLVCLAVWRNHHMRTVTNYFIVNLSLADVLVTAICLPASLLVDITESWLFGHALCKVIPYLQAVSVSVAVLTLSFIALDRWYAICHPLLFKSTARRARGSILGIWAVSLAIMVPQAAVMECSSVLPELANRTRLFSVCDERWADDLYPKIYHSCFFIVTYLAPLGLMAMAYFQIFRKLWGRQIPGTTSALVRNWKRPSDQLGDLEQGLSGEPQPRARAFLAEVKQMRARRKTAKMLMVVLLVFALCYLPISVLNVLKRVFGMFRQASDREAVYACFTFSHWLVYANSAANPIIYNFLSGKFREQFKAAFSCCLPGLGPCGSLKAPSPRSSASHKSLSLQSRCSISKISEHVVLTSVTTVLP
OX1R antag-2: blocks the human orexin 1 receptor; O43613; OX1R-expressing cells, FRET antagonist read-out; inhibition, % at 6.6 µM; 330,000 compounds, 1.8% hits; AID 485270; in the data active = inhibition mostly above about 38%, no sharp cut-off; inactive = mostly below about 40%;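 note: 0% = agonist challenge alone and 100% = reference antagonist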
nonsel antag count: counter-screen for TAAR1 antagonists: nonselective antagonists; shares compounds with TAAR1 antag; counterscreen cell line, calcium fluorescence, antagonist mode; inhibition, % at 3 µM; 2,400 compounds, 77% hits; AID 651780; in the data active = inhibition above about 22%;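 note: CHO-Ga16 host cells stimulated with ATP at an EC80 level; 0% = agonist EC80 plus vehicle and 100% = vehicle without agonist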
TAAR1 ant conf: human TAAR1 antagonism, confirmed. inhibition, % at 3 µM. shares compounds with TAAR1 antag. AID 651785. 2,400 compounds, 40% hits. TAAR1-expressing cells, fluorescence antagonist read-out; in the data active = inhibition above about 49%;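 note: CHO-Ga16 host cells challenged with agonist PEA near its EC80; 0% = agonist at EC80 plus vehicle and 100% = vehicle with no agonist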
Ga16 nonsel ag: counter-screen for TAAR1 antagonists: nonselective Ga16 agonists; shares compounds with TAAR1 antag; Ga16-expressing cells, calcium fluorescence, agonist counterscreen; activation, % at 3 µM; 2,400 compounds, 18% hits; AID 651953; in the data active = activation above about 12%;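 note: 0% = vehicle wells and 100% = saturating stimulus response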
TAAR1 ag count: TAAR1 agonism, antagonist counter-screen; shares compounds with TAAR1 antag; 2,400 compounds, 2% hits; hTAAR1 cell line, fluorescence activation, agonist mode; activation, % at 3 µM; in the data active = activation above about 37%;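 note: CHO cells stably expressing TAAR1 with calcium dye readout; 0% = DMSO vehicle and 100% = full agonist response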
The depositor's hits bear a star; / = no result given. Sampled rows, rich in hits. Any-hit rate of the full collection: about 4.6%.

SMILES	TAAR1 antag	CHO parental Ca	TAAR1 agonist	GPR7 antagonist	OX1R antag-1	OX1R antag-2	nonsel antag count	TAAR1 ant conf	Ga16 nonsel ag	TAAR1 ag count
CCOc1ccc2nc(S(=O)(=O)NC(=O)C3(C)CCN3C(=O)CCc3cccs3)sc2c1 (stereo not drawn)	-15	/	0	/	/	/	/	/	/	/
CN(c1ccccc1)S(=O)(=O)c1cccc(NC(=O)c2ccncc2)c1	16	11	5	-6	-2	4	/	/	/	/
Cc1ccc(NC(=O)c2cc(-c3cc(Cl)ccc3C)n[nH]2)cc1NS(C)(=O)=O	33	/	7	/	/	/	/	/	/	/
CC(=O)c1sc2nc(C)cc(C)c2c1N	5	-13	4	7	2	27	/	/	/	/
COc1ccc(C2CC(=O)C(c3ccc(F)cc3)=CN2Cc2ccccc2)cc1 (stereo not drawn)	41	/	-1	/	/	/	/	/	/	/
COC(=O)C1=C(C)N(Cc2ccc(C(F)(F)F)cc2)C(=NCc2ccccc2)NC1c1cccc(Cl)c1 (stereo not drawn)	60*	/	27	/	/	/	39*	37	13*	35
COc1ccc(S(=O)(=O)Nc2c(NC3CCCCC3)c3ccccc3oc2=O)cc1OC	51*	-22	13	-16	-9	14	12	32	8	13
COCCN1C[C@@H](CO)O[C@@H](n2cnc3c(N(C)C)ncnc32)C1	3	/	1	/	/	/	/	/	/	/
Cc1nnc2nc(N)[nH]n2c1=O	-2	/	5	/	/	/	/	/	/	/
CCOC(=O)N1CCN(C(=O)CNC(=O)c2nn(-c3ccc(OC)c(Cl)c3)c(=O)c3ccccc23)CC1	62*	-24	16	-6	-14	29	32*	44	6	9
O=C(COc1ccccc1Cl)Nc1nc(-c2ccncc2)cs1	64*	-13	17	/	12	4	43*	58*	13*	12
CCOC(=O)C1=C(C)NC(C)=C(C(=O)OCC)C1C(=O)OCC(=O)NC1(C#N)CCCCC1	63*	-28	17	/	-20	2	29*	54*	9	9
OCc1ccc(-c2cccc3nccn23)cc1	0	/	0	/	/	/	/	/	/	/
COc1ccc(CCn2c(C)cc(C(=O)CSc3nnnn3-c3ccccc3)c2C)cc1OC	50*	-23	8	-4	-10	4	18	36	12*	6
CS(=O)(=O)c1ccccc1C(=O)Nc1ccc(-c2nc3ccccc3[nH]2)cc1	15	-15	4	6	-11	15	/	/	/	/
CCCCOCC1CN(CCCC)S(=O)(=O)c2c(NCc3cc(OC)c(OC)c(OC)c3)cccc2O1 (stereo not drawn)	41	/	-1	/	/	/	/	/	/	/
COc1ccc(C2=NOC(Cn3nc(C(=O)NCc4ccco4)cc3-c3ccccc3)C2)cc1 (stereo not drawn)	66*	-9	19	/	-13	29	34*	56*	9	6
Cc1ccc(C(=O)OCC(=O)Nc2nc(-c3ccccc3)cs2)cc1NC(=O)c1ccco1	83*	-9	16	-6	0	35	37*	54*	9	7
COc1ccc(N(C)S(=O)(=O)c2cccc(C(=O)OCC(=O)Nc3cc(C)ccc3OC)c2)cc1	84*	/	9	/	/	/	34*	51*	12*	8
COc1ccc(NC(=O)c2oc3ccc(S(=O)(=O)N4CCC5(CC4)OCCO5)cc3c2C)cc1	56*	-5	22	8	16	9	40*	56*	14*	15
CC(C)C(=O)Nc1cccc(C(=O)OCC(=O)c2ccc(Cl)cc2Cl)c1	78*	-4	19	-8	-18	12	54*	61*	14*	7
Cc1cc(C)n(CCNC(=O)[C@H]2O[C@@H](n3ccc(=O)[nH]c3=O)[C@H](O)[C@@H]2O)n1	-3	/	0	/	/	/	/	/	/	/
